The list is not random: actives were taken first. Their share in the collection is about 4%.
GPR7 antagonist: blocks human GPR7 receptor signaling; P48145; GPR7-expressing cells, fluorescence antagonist assay; inhibition, % at 4.4 µM; hit rate 1.1% among 290,000; in the data active = inhibition above about 16%, passing the limit was not always enough;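 also: cells stimulated with the agonist NPW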
Target sequence (P48145 whole entry, looked up): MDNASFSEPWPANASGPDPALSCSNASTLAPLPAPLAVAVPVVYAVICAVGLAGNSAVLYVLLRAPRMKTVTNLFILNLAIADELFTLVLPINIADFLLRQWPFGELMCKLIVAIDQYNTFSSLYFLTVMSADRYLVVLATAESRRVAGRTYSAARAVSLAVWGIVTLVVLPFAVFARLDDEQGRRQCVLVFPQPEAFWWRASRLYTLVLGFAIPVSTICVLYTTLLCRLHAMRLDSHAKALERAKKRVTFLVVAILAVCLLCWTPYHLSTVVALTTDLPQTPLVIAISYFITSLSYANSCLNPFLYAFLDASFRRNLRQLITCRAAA
MPTP inh: permeability transition pore inhibition; isolated mouse mitochondria, Ca2+ swelling absorbance, 30 min; inhibition, % at 10 µM; hit rate 1.4% among 360,000; AID 602449;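 active = inhibition of 50% or more, scaled per plate between neutral and stimulator controls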
DAGLB inh: blocks human DAGLB lipase activity; Q8NCG7; HEK293T DAGLB membrane lysate, EnzChek fluorogenic substrate; inhibition, % at 5.17 µM; hit rate 0.059% among 340,000; in the data active = inhibition above about 34%
TAAR1 agonist: agonists of human TAAR1; Q96RJ0; CHO RD-HGA16 TAAR1, Fluo-8 calcium fluorescence; vehicle wells 0%, saturating PEA agonist 100%; activation, % at 3 µM; hit rate 0.99% among 360,000;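 active = activation above the mean activation of all test compounds in the run plus 3 SD, cut at about 38% in these data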
Target sequence (Q96RJ0 whole entry, looked up): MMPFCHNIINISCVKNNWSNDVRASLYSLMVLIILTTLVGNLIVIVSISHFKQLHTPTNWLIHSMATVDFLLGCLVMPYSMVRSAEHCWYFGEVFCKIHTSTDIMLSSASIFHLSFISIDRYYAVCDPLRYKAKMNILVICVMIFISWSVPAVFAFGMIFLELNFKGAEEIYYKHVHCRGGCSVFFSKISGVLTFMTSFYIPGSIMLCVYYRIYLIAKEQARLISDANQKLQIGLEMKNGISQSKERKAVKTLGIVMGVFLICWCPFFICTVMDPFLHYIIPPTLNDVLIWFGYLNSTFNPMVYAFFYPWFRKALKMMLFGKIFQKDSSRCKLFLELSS
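Assay system – CHO-derived RD-HGA16 cells with stable Gα16 and human TAAR1 · Compound dosing – one-point dosing at 3 µM (nominal) · Incubation – 17-24 h seeding, 75 min 37 °C dye, 30 min RT · Measured by – kinetic Fluo-8 calcium fluorescence · Control set – DMSO vehicle as 0%, PEA at EC100 as 100% · Repeats – single well for each compound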
TAAR1 antag: antagonists of human TAAR1. Q96RJ0. CHO RD-HGA16 TAAR1, Fluo-8 calcium fluorescence, antagonist. inhibition, % at 3 µM. hit rate 1.5% among 360,000;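 active = inhibition above a per-plate cutoff, the mean inhibition of test compounds on that plate plus 3 SD, cut at about 49% in these data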
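Test system – hTAAR1-expressing CHO RD-HGA16 cells, Gα16-coupled · Reagent – β-PEA at EC80 concentration, post-compound challenge · Compound dosing – 3 µM, single point · Timing – 140 s kinetic read after compound, 140 s after agonist · Detection – Fluo-8 intracellular calcium dye fluorescence, real-time kinetic reads · Control set – DMSO and EC80 PEA controls · Repeats – n of 1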
Rh123 counter: membrane potential counter-screen of mitochondrial pore inhibitors. isolated mitochondria, Rhodamine 123 fluorescence. AID 624504. shares compounds with MPTP inh. hit rate 78% among 5,000. inhibition, % at 10 µM
MPTP abs DR: dose response confirmation of mitochondrial permeability transition pore inhibitors; hit rate 58% among 780; isolated mitochondria swelling, absorbance; IC50, µM; AID 651561; shares compounds with MPTP inh; in the data active = IC50 below about 20 µM
MPTP cs DR: counter-screen for mitochondrial permeability transition pore inhibitors, dose response | IC50, µM | hit rate 49% among 780 | AID 651564 | isolated mitochondria counterscreen, fluorescence read-out | shares compounds with MPTP inh; in the data active = IC50 below about 80 µM
nonsel antag count: nonselective antagonism, TAAR1 counter-screen; shares compounds with TAAR1 antag; counterscreen cell line, calcium fluorescence, antagonist mode; hit rate 77% among 2,400; AID 651780; inhibition, % at 3 µM;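 also: CHO-Ga16 host cells stimulated with ATP at an EC80 level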
TAAR1 ant conf: human TAAR1 antagonism, confirmed | TAAR1-expressing cells, fluorescence antagonist read-out | hit rate 40% among 2,400 | AID 651785 | shares compounds with TAAR1 antag | inhibition, % at 3 µM; in the data active = inhibition above about 49%;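 also: CHO-Ga16 host cells challenged with agonist PEA near its EC80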
Ga16 nonsel ag: counter-screen for TAAR1 antagonists: nonselective Ga16 agonists; shares compounds with TAAR1 antag; Ga16-expressing cells, calcium fluorescence, agonist counterscreen; activation, % at 3 µM; hit rate 18% among 2,400; AID 651953; in the data active = activation above about 12%
TAAR1 ag counter: counter-screen for human TAAR1 antagonists: TAAR1 agonists. hTAAR1 cell line, fluorescence activation, agonist mode. shares compounds with TAAR1 antag. activation, % at 3 µM. hit rate 2% among 2,400; in the data active = activation above about 37%;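 also: CHO cells stably expressing TAAR1 with calcium dye readout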
Of the large screens only hits and unclear results are named; the others gave an inactive call (follow-up assays come after a bar, where shown). Rule as the data show it, unless noted: active = inhibition above about 22%; inactive = the rest.

COc1ccc2c(c1)CC1(CN2C)C(=O)NC(=O)N(CCc2ccccc2)C1=O (stereo not drawn)	none
Cc1nc2ccccc2c(=O)n1-c1ccc(-c2ccccc2)cc1	TAAR1 antag 50.4 | nonsel antag count 22.9 | TAAR1 ant conf inactive | Ga16 nonsel ag inactive | TAAR1 ag counter inactive
CCC(=C(c1ccc(O)cc1)c1ccc(OCCN(C)C)cc1)c1ccccc1	none (no result: GPR7 antagonist) | MPTP abs DR inactive | MPTP cs DR inactive
OC(CN1CCC(c2c[nH]c3ccccc23)CC1)C(F)(F)F (stereo not drawn)	none
CCC(C)N1C(=O)NC(=O)C2(Cc3c(ccc4ccccc34)N(C)C2)C1=O (stereo not drawn)	TAAR1 antag 56.0 | nonsel antag count 32.9 | TAAR1 ant conf 51.7 | Ga16 nonsel ag inactive | TAAR1 ag counter inactive
Cc1cc(OC(C)C(=O)NCC(O)c2ccccc2)c2c3c(c(=O)oc2c1)CCCC3 (stereo not drawn)	none
CCCCn1nnnc1C(C1CC1)N1CCC(n2c(=O)[nH]c3ccccc32)CC1 (stereo not drawn)	TAAR1 antag 73.2 (no result: GPR7 antagonist, DAGLB inh) | nonsel antag count 23.6 | TAAR1 ant conf inactive | Ga16 nonsel ag inactive | TAAR1 ag counter inactive
Cc1ccc2nc(-c3ccc(CN4CCC(n5c(=O)[nH]c6ccccc65)CC4)cc3)c(-c3ccccc3)nc2c1	none (no result: GPR7 antagonist, DAGLB inh)
O=P(Nc1ccccc1)(Nc1ccccc1)Oc1ccc(Cl)cc1	none (no result: TAAR1 agonist, TAAR1 antag)
COc1cccc(C(c2nnnn2-c2c(C)cccc2C)N2CCC(n3c(=O)[nH]c4ccccc43)CC2)c1OC (stereo not drawn)	none (no result: GPR7 antagonist, DAGLB inh)
COC(=O)C12CCc3cc(OC)ccc3C1=CC(=O)C2 (stereo not drawn)	none (no result: GPR7 antagonist)
COc1ccc(-n2c(/C=C/c3ccc(O)c(OC)c3)nc3ccccc3c2=O)cc1	TAAR1 antag 59.2 | nonsel antag count 28.9 | TAAR1 ant conf inactive | Ga16 nonsel ag inactive | TAAR1 ag counter inactive
CN(C)CCN(C(=O)COc1ccc(Cl)cc1)c1nc2cc3c(cc2s1)OCO3	none
CCOC(=O)CC(SP1(=S)OCC2(CCCCC2)CO1)C(=O)OCC (stereo not drawn)	TAAR1 antag 57.9 (no result: GPR7 antagonist) | nonsel antag count inactive | TAAR1 ant conf inactive | Ga16 nonsel ag inactive | TAAR1 ag counter inactive
Cc1ccc2nc(-c3ccc(CN4CCC(n5nnc6ccccc65)CC4)cc3)c(-c3ccccc3)nc2c1	TAAR1 antag 74.8 (no result: GPR7 antagonist, MPTP inh, DAGLB inh) | nonsel antag count 27.1 | TAAR1 ant conf inactive | Ga16 nonsel ag inactive | TAAR1 ag counter inactive
COc1cccc(NP(=O)(Oc2ccc(Cl)cc2)Oc2ccc(Cl)cc2)c1	TAAR1 antag 58.8 | nonsel antag count inactive | TAAR1 ant conf inactive | Ga16 nonsel ag inactive | TAAR1 ag counter inactive
COC(=O)C1=C(c2ccc(F)cc2OCc2ccccc2)C[C@@H]2CC[C@H]1N2C(=O)NCc1cccc(OC)c1	TAAR1 antag 74.3 (no result: GPR7 antagonist) | nonsel antag count 28.8 | TAAR1 ant conf inactive | Ga16 nonsel ag inactive | TAAR1 ag counter inactive
C=C1C(C)C2C(Cc3ccccc3)NC(=O)C23OC(=O)/C=C/C(O)CCCC(C)C/C=C/C3C1O (stereo not drawn)	TAAR1 antag 69.8 (no result: GPR7 antagonist) | nonsel antag count inactive | TAAR1 ant conf 50.1 | Ga16 nonsel ag 13.2 | TAAR1 ag counter inactive
COC(=O)C1=C(c2ccc(F)cc2OCc2ccccc2)C[C@@H]2CC[C@H]1N2C(=O)NCc1ccc(OC)cc1	TAAR1 antag 61.8 (no result: GPR7 antagonist) | nonsel antag count inactive | TAAR1 ant conf inactive | Ga16 nonsel ag inactive | TAAR1 ag counter inactive
Cc1ccc(-n2c(C)nc3ccccc3c2=O)cc1C	none
Nc1cc(Cl)c2nonc2c1[N+](=O)[O-]	none
COc1ccc(-n2c(/C=C/c3ccc(O)cc3)nc3ccccc3c2=O)cc1	TAAR1 antag 65.8 | nonsel antag count 30.4 | TAAR1 ant conf inactive | Ga16 nonsel ag inactive | TAAR1 ag counter inactive
COC(=O)C1=C(c2ccc(F)cc2OCc2ccccc2)C[C@@H]2CC[C@H]1N2C(=O)NCCOc1ccccc1	TAAR1 antag 69.4 (no result: GPR7 antagonist) | nonsel antag count inactive | TAAR1 ant conf inactive | Ga16 nonsel ag 13.1 | TAAR1 ag counter inactive
COC(=O)C1=C(c2ccc(S(C)(=O)=O)cc2)C[C@@H]2CC[C@H]1N2C(=O)N1CCCCC1	none (no result: GPR7 antagonist)
COc1cc(CN=C(C)c2c(O)n(C3CCCCC3)c(=O)[nH]c2=O)cc(OC)c1	none
CCC(=O)c1ccc(OC(=O)N(C)c2ccccc2)cc1	none (no result: DAGLB inh)
COC(=O)N(c1ccccc1)P(=O)(Oc1ccccc1)Oc1ccccc1	none
CCC(=Nc1cccc(C(F)(F)F)c1)c1c(O)n(C)c(=O)n(C)c1=O	MPTP inh 79.6 | Rh123 counter inactive | MPTP abs DR 9.01 | MPTP cs DR 14.3
O=P(Nc1cccc(F)c1)(Oc1ccccc1F)Oc1ccccc1F	TAAR1 antag 89.7 | nonsel antag count 28.6 | TAAR1 ant conf 66.8 | Ga16 nonsel ag inactive | TAAR1 ag counter inactive
O=C1NC(=O)C(Cc2ccccc2)(Cc2ccccc2)C(=O)N1Cc1ccccc1	TAAR1 antag 59.9 (no result: GPR7 antagonist) | nonsel antag count inactive | TAAR1 ant conf inactive | Ga16 nonsel ag inactive | TAAR1 ag counter inactive
COC(=O)C1=C(c2ccccc2OCc2ccccc2)C[C@@H]2CC[C@H]1N2C(=O)NCc1cccc(F)c1	none (no result: GPR7 antagonist)
COC(=O)C1=C(c2ccc(F)cc2OCc2ccccc2)C[C@@H]2CC[C@H]1N2C(=O)NCCOc1ccc(OC)cc1	TAAR1 antag 59.1 (no result: GPR7 antagonist) | nonsel antag count inactive | TAAR1 ant conf inactive | Ga16 nonsel ag inactive | TAAR1 ag counter inactive
CCCCn1nnnc1C(CCSC)N1CCC(n2c(=O)[nH]c3ccccc32)CC1 (stereo not drawn)	TAAR1 antag 65.2 (no result: GPR7 antagonist, DAGLB inh) | nonsel antag count 29.3 | TAAR1 ant conf 53.7 | Ga16 nonsel ag inactive | TAAR1 ag counter inactive
CCCCn1nnnc1C(C1CC1)N1CCC2(CC1)C(=O)NCN2c1ccccc1 (stereo not drawn)	none (no result: GPR7 antagonist, DAGLB inh)
COc1ccc2nc(-c3ccc(CN4CCC(n5nnc6ccccc65)CC4)cc3)c(-c3ccccc3)nc2c1	TAAR1 antag 50.5 (no result: GPR7 antagonist, MPTP inh, DAGLB inh) | nonsel antag count inactive | TAAR1 ant conf inactive | Ga16 nonsel ag inactive | TAAR1 ag counter inactive

Compound activity as filed in PubChem BioAssay.
